# Results from different studies.
# Protocols differ between the studies behind these lines.
# CHRM1: Muscarinic acetylcholine receptor M1 (CHRM1, Homo sapiens, UniProt P11229)
# HDAC11: Histone deacetylase 11 (HDAC11, Homo sapiens, UniProt Q96DB2)
# ALDH2: Aldehyde dehydrogenase, mitochondrial (ALDH2, Homo sapiens, UniProt P05091)
# CYP1A2: Cytochrome P450 1A2 (CYP1A2, Homo sapiens, UniProt P05177)
# CYP3A4: Cytochrome P450 3A4 (CYP3A4, Homo sapiens, UniProt P08684)
Structure (SMILES),target,test,system,conditions,IC50
O=C(CCNC(=O)CNC(=O)CC(c1ccccc1)(c1ccccc1)c1ccccc1)NC[C@@H]1CCCN(Cc2ccc(F)nc2)C1,CHRM1,"ligand displacement, radioligand",,cell membranes,> 30 µM
COc1ccc(N(Cc2csc(-c3ccccc3)n2)C(=O)CCCCCC(=O)NO)cc1,HDAC11,"enzyme activity, inhibitor",,,> 10 µM
CCc1cnn2c(NCc3ccc[n+]([O-])c3)cc(N3CCCC[C@H]3CCO)nc12,"Tyrosine-protein kinase JAK1 (JAK1, Homo sapiens, UniProt P23458)","enzyme activity, inhibitor, ELISA",,,0.062 µM
OC[C@H]1O[C@@H](Oc2ccc(O)c3cccc(O)c23)[C@H](O)[C@@H](O)[C@@H]1O,ALDH2,"enzyme activity, inhibitor, fluorescence",,,< 10 µM
COc1ccc(N(Cc2nc(-c3ccc(F)cc3)cs2)C(=O)CCCCCC(=O)NO)cc1,HDAC11,"enzyme activity, inhibitor",,,> 10 µM
CCc1oc2ccccc2c1C(=O)c1cc(Br)c(O)c(Br)c1,"Solute carrier organic anion transporter family member 1B1 (SLCO1B1, Homo sapiens, UniProt Q9Y6L6)","transporter uptake, inhibitor, radiometric",,oocytes,1.54 µM
OCc1ccc(-c2nn(Cc3ccccc3)c3ccccc23)o1,CYP1A2,"enzyme activity, inhibitor","human, liver microsomes",,0.9 µM
Nc1cnccc1Nc1ccc(Cl)c(Cl)c1,"Endonuclease III-like protein 1 (NTHL1, Homo sapiens, UniProt P78549)","enzyme activity, inhibitor",,,> 100 µM
CN(C)C(=O)c1cc2cnc(Nc3ccc(-c4ccc5c(=O)cc(N6CCOCC6)oc5c4)cc3)nc2n1C1CCCC1,CYP1A2,"enzyme activity, inhibitor, fluorescence",,pH 8,> 100 µM
CNC(=O)[C@H](Cc1c[nH]c2ccccc12)NC(=O)[C@@H](CC(=O)NO)CC(C)C,"Collagenase 3 (MMP13, Homo sapiens, UniProt P45452)","enzyme activity, inhibitor",,,0.000129 µM
Cc1cccc2c1NC(=O)/C2=C/c1cc(Cl)c(O)c(Cl)c1,ALDH2,"enzyme activity, inhibitor, fluorescence",,,12.7 µM
O=C(CCNC(=O)CNC(=O)CC(c1ccccc1)(c1ccccc1)c1ccccc1)NC[C@@H]1CCCN(Cc2cccnc2F)C1,CHRM1,"ligand displacement, radioligand",,cell membranes,> 30 µM
C=CCn1c(=O)c2cnc(Nc3ccc(N4CCN(C)CC4)cc3)nc2n1-c1ccc2c(n1)[C@@](O)(CC)CC2,CYP3A4,"enzyme activity, inhibitor",,,7 µM
Cc1cc2c(C(N)=O)c(N)n(-c3c(C)ccc(O)c3C)c2nc1C,"RAF proto-oncogene serine/threonine-protein kinase (RAF1, Homo sapiens, UniProt P04049, Y340D/Y341D)","enzyme activity, inhibitor, ADP detection",,,0.0044 µM
COc1nc2ccc(Br)cc2cc1[C@@H](c1ccccc1)[C@@](O)(CCN(C)C)c1cccc2ccccc12,ALDH2,"enzyme activity, inhibitor, fluorescence",,,< 10 µM
O=C(O)c1cc(-c2ccc(-n3ccnn3)cc2)c2ccc(-c3ccc(C(F)(F)F)cc3)cc2c1,CYP3A4,"enzyme activity, inhibitor",,,7.07 µM
CCCN(CCC)S(=O)(=O)c1ccc(C(=O)O)cc1,"Taste receptor type 2 member 14 (TAS2R14, Homo sapiens, UniProt Q9NYV8, S265A)","inositol phosphate, antagonist, TR-FRET",,,1000 µM
